Experimental data published in ChEMBL document CHEMBL4818983, “Structure-activity relationship and hypoglycemic activity of tricyclic matrines with advantage of treating diabetic nephropathy” (Eur J Med Chem, 2020).
Calls of active or inactive are those of the source. The rule behind the calls is not given here.

Assays:
[1] = Effect on high fat diet-fed KK-Ay mouse model of obesity and diabetes assessed as total body weight gain at 100 mg/kg, po (reference value: 43.5 +/- 5.24 g); assay type: ADME, organism-based; details: in vivo
Summary of the method: (§1)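 KK-Ay mice on lipogenic diet, with C57BL/6J mice as normal controls, dosed orally at 50 or 100 mg/kg (test) or 5 mg/kg (RGZ). Food intake (g/day), water intake (mL/day) and body weight recorded before and after treatment; body weight gain calculated. Mean±SD, 8-9 mice per group.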

L6 [2] = test: Induction of glycolysis in rat L6 cells assessed as reduction in cellular ATP production at 10 to 40 uM measured after 24 hrs; assay type: functional, cell-based; details: dose 10-40 µM
Summary of the method: (§2)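 L6 myotubes treated with DMSO, compound or RGZ (20 μM) at the indicated concentrations for 24 h. Culture supernatants assayed for glucose consumption and lactate release; lysed cells assayed for ATP, normalized to protein. Mean ± SD of 3 independent experiments vs DMSO.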

Mus musculus [3] = test: Anti-diabetic activity in overnight fasted diabetic KK-Ay mouse assessed as reduction in blood glucose AUC at 5 mg/kg, po […] measured after 35 days by oral glucose tolerance test; assay type: functional, organism-based
Summary of the method: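 KK-Ay mice orally treated with 50 or 100 mg/kg compound or 5 mg/kg rosiglitazone, C57BL/6J as normal controls. After 35 days of treatment, oral glucose tolerance test and insulin tolerance test run. Blood glucose plotted against time, AUC calculated. Mean ± SD, 8-9 mice per group.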

Mus musculus [4] = test: Anti-diabetic activity in high fat diet-fed KK-Ay mouse model of obesity and diabetes assessed as improved pathological changes in pancreas at 50 to 100 mg/kg, po by hematoxylin and eosin staining based histopathological analysis; assay type: functional, organism-based; details: dose 50-100 mg/kg
Summary of the method: (§3)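 Mice sacrificed at study end, with KK-Ay given 50 or 100 mg/kg compound or 5 mg/kg rosiglitazone orally and C57BL/6J as normal controls. Kidney and pancreas sections H&E stained, imaged at 200×, pathological changes scored. Mean ± SD of 8-9 mice per group.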

Mus musculus [5] = test: Anti-diabetic activity in high fat diet-fed KK-Ay mouse model of obesity and diabetes assessed as reduction in total protein level in urine at 50 to 100 mg/kg, po measured after 24 hrs; assay type: functional, organism-based; details: dose 50-100 mg/kg
Summary of the method: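 Before study end, 24-h urine collected from C57BL/6J controls and KK-Ay mice (untreated, oral 50 or 100 mg/kg compound, or 5 mg/kg rosiglitazone). Volume, glucose, total protein and microalbumin measured by kits. Mean ± SD, 8-9 mice per group, vs C57BL/6J or untreated KK-Ay.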

[6] = Effect on high fat diet-fed po dosed C57BL/6J mouse model of obesity and diabetes assessed as water intake; assay type: organism-based; details: in vivo
HepG2 [7] = test: Induction of glycolysis in human HepG2 cells assessed as increase in lactate release at 10 to 40 uM measured after 24 hrs; details: dose 10-40 µM
Mus musculus [8] = test: Antidiabetic activity in KK-Ay mouse assessed as effect on cholesterol level at 100 mg/kg, po for 24 hrs by ELISA (reference value: 7.38 +/- 1.03 mM); assay type: functional
[9] = Acute toxicity in Kunming mouse assessed as effect on blood CRE level at 250 to 1000 mg/kg, po administered as single dose measured for 7 days; assay type: organism-based; details: in vivo, 168 h, dose 250-1000 mg/kg, time 7 day
Summary of the method: (§4)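 Kunming mice each received one oral dose at 250, 500, 750 or 1000 mg·kg^-1 and were closely monitored for 7 days. At the end, blood was sampled and GOT, GPT, BUN and CRE were measured […] as liver and kidney function markers.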

HepG2 [10] = test: Increase in glucose consumption in human HepG2 cells assessed as Gx/GDMSO ratio at 25 uM by glucose oxidase assay; assay type: functional
Summary of the method: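 HepG2 glucose consumption screen. Test compounds at 25 μM, metformin at 5 mM. Activity expressed as ratio of glucose consumption to DMSO-treated cells (Gx/G_DMSO).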

[11] = Acute toxicity in po dosed Kunming mouse administered as single dose measured for 7 days; assay type: organism-based; details: in vivo, time 7 day
Summary of the method: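 Kunming mice each received one oral dose at 250, 500, 750 or 1000 mg·kg^-1 and were closely monitored for 7 days. The median lethal dose (LD50) was estimated from this single-dose experiment.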

Mus musculus [12] = test: Antidiabetic activity in KK-Ay mouse assessed as effect on BUN level at 50 mg/kg, po for 24 hrs by ELISA (reference value: 12.8 +/- 2.97 mM); assay type: functional
Mus musculus [13] = test: Antidiabetic activity in KK-Ay mouse assessed as effect on insulin level at 100 mg/kg, […] by ELISA (reference value: 226 +/- 15.5 mU/l); assay type: functional
[14] = Effect on high fat diet-fed KK-Ay mouse model of obesity and diabetes assessed as water intake at 50 mg/kg, po (reference value: 21.2 +/- 4.17 ml/day); assay type: ADME, organism-based; details: in vivo; summary of the method: as §1
L6 [15] = test: Induction of glycolysis in rat L6 cells assessed as increase in lactate release at 10 to 40 uM measured after 24 hrs; details: dose 10-40 µM
Mus musculus [16] = test: Antidiabetic activity in KK-Ay mouse assessed as reduction in fasting blood glucose level at 50 mg/kg, po for 50 days by glucose oxidase method (reference value: 13.2 +/- 2.51 mM); assay type: functional; details: time 50 day
Summary of the method: (§5)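 Lipogenic-diet KK-Ay mice given 50 or 100 mg/kg compound or 5 mg/kg rosiglitazone orally for 50 days, C57BL/6J as normal controls. Fasting blood glucose, glycosylated haemoglobin, AGE, insulin, HOMA-IR, cholesterol, LDL-c, TG, serum creatinine and BUN determined. Mean ± SD, 8-9 mice per group.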

Mus musculus [17] = test: Anti-diabetic activity in high fat diet-fed KK-Ay mouse model of obesity and diabetes assessed as reduction in urine glucose level at 50 to 100 mg/kg, po measured after 24 hrs; details: dose 50-100 mg/kg
Mus musculus [18] = test: Antidiabetic activity in KK-Ay mouse assessed as effect on HOMA-IR level at 50 mg/kg, […] by ELISA (reference value: 137 +/- 18.4); assay type: functional
[19] = Acute toxicity in Kunming mouse assessed as effect on blood BUN level at 250 to 1000 mg/kg, po administered as single dose measured for 7 days; assay type: organism-based; details: in vivo, 168 h, dose 250-1000 mg/kg, time 7 day; summary of the method: as §4
L6 [20] = test: Increase in glucose consumption in rat L6 cells at 10 to 40 uM measured after 24 hrs; assay type: functional, cell-based; details: dose 10-40 µM; summary of the method: as §2
Mus musculus [21] = test: Antidiabetic activity in KK-Ay mouse assessed as effect on glycosylated haemoglobin level at 100 mg/kg, po for 50 days by glucose oxidase method (reference value: 8.74 +/- 1.08%); assay type: functional; details: time 50 day; summary of the method: as §5
[22] = Effect on high fat diet-fed KK-Ay mouse model of obesity and diabetes assessed as food intake at 50 mg/kg, po (reference value: 5.67 +/- 0.55 g/day); assay type: ADME, organism-based; details: in vivo; summary of the method: as §1
Mus musculus [23] = test: Anti-diabetic activity in high fat diet-fed KK-Ay mouse model of obesity and diabetes assessed as improved pathological changes in kidney at 50 to 100 mg/kg, po by hematoxylin and eosin staining based histopathological analysis; assay type: functional, organism-based; details: dose 50-100 mg/kg; summary of the method: as §3

SMILES: CCCC[C@@H]1[C@H]2CCCN3CCC[C@@H](CN1S(=O)(=O)c1ccc(C(F)(F)F)cc1)[C@@H]23
- Activity [1]: 2.53 g
- Activity (L6 [2]): Active
- Activity (Mus musculus [3]): Active
- Activity (Mus musculus [4]): Active
- Activity (Mus musculus [5]): Active
- Activity [6]: 4.38 mL/day
- Activity (HepG2 [7]): Dose-Dependent Effect
- Activity (Mus musculus [8]): 5.55 mM
- Activity [9]: Non-Toxic
- Ratio (HepG2 [10]): 1.49
- LD50 at 168 h [11]: 1000 mg/kg
- Activity (Mus musculus [12]): 12.7 mM
- Activity (Mus musculus [13]): 128 mU/L
- Activity [14]: 13.8 mL/day
- Activity (L6 [15]): Dose-Dependent Effect
- Activity (Mus musculus [16]): 9.44 mM
- Activity (Mus musculus [17]): Active
- Activity (Mus musculus [18]): 74.3
- Activity [19]: Non-Toxic
- Activity (L6 [20]): Dose-Dependent Effect
- Activity (Mus musculus [21]): 6.75%
- Activity [22]: 5.2 g/day
- Activity (Mus musculus [23]): Active
